Reference: ChEMBL document CHEMBL4266056, “Discovery and Pharmacology of a Novel Somatostatin Subtype 5 (SSTR5) Antagonist: Synergy with DPP-4 Inhibition” (ACS Med Chem Lett, 2018)
The source made the active and inactive calls. No cut-off for these calls is given here.

Columns and labels:
Cytochrome P450 2D6 = Cytochrome P450 2D6 (Homo sapiens, UniProt P10635); test: Inhibition of human CYP2D6; format: ADME
[1] = Solubility of the compound in 10% tween formulation; format: physicochemical
[2] = Oral bioavailability in rhesus monkey at 1 mg/kg; format: ADME, organism-based, Macaca mulatta; conditions: in vivo
[3] = molecular target: Sodium channel protein type 5 subunit alpha (Homo sapiens, UniProt Q14524); test: Inhibition of Nav1.5 (unknown origin)
Cytochrome P450 2C9 = Cytochrome P450 2C9 (Homo sapiens, UniProt P11712); test: Inhibition of human CYP2C9; format: ADME
[4] = Drug uptake in C57BL/6N mouse whole blood at 0.3 mg/kg, po measured at 3 hrs; format: ADME, organism-based; conditions: read-out: Drug uptake
In short: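 Whole-blood compound exposure was measured 3 h after oral dosing (0.03-3 mg/kg) in HFD mice run through the OGTT dose titration. Unbound levels were derived using the plasma free fraction.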

[5] = molecular target: Voltage-gated inwardly rectifying potassium channel KCNH2 (Homo sapiens, UniProt Q12809); test: Inhibition of MK-499 binding to human ERG
[6] = Volume of distribution in rat at 1 mg/kg, iv or 2 mg/kg, po; format: ADME, organism-based; conditions: in vivo
Mus musculus [7] = test: Antidiabetic activity in HFD fed C57BL/6N mouse assessed as decrease in blood glucose AUC at 3 mg/kg administered as single oral dose pretreated for 60 mins followed by glucose challenge measured after 120 mins by OGTT; format: functional; design: scale not given: the % may be the effect or the level left
In short: (§1)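 Oral dose titration (0.03-3 mg/kg) in HFD-fed mice, n=8. Dosing was followed by an oral glucose tolerance test. Net blood glucose AUC was expressed as % reduction versus vehicle, with P values versus vehicle.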

Mus musculus [8] = test: Antidiabetic activity in HFD fed C57BL/6N mouse assessed as increase in circulating active GLP-1 levels at 10 mg/kg, po pretreated for 60 mins measured 5 mins post glucose challenge by OGTT; format: functional, organism-based
In short: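 The SSTR5 antagonist was given orally at 10 mg/kg, alone or combined with des-fluoro sitagliptin at 10 mg/kg, ahead of an oral glucose challenge. Blood was sampled 5 min after glucose for circulating total GLP-1, active GLP-1[7-36] amide and plasma insulin.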

[9] = Volume of distribution in rhesus monkey at […], iv or 1 mg/kg, po; format: ADME, organism-based, Macaca mulatta; conditions: in vivo
[10] = Clearance in dog at […], iv or 1 mg/kg, po; format: ADME, organism-based, Canis lupus familiaris; conditions: in vivo
[11] = Volume of distribution in dog at […], iv or 1 mg/kg, po; format: ADME, organism-based, Canis lupus familiaris; conditions: in vivo
Mus musculus [12] = test: Antidiabetic activity in HFD fed C57BL/6N mouse assessed as decrease in blood glucose AUC at 1 mg/kg administered as single oral dose pretreated for 60 mins followed by glucose challenge measured after 120 mins by OGTT; format: functional; design: scale not given: the % may be the effect or the level left; in short: as §1
Mus musculus [13] = test: Antidiabetic activity in HFD fed C57BL/6N mouse assessed as decrease in blood glucose AUC at 0.1 mg/kg administered as single oral dose pretreated for 60 mins followed by glucose challenge measured after 120 mins by OGTT; format: functional; design: scale not given: the % may be the effect or the level left; in short: as §1
Pancreatic islet [14] = test: Induction of glucagon secretion in human pancreatic islets in presence of glucose by ELISA; format: functional, cell-based
In short: (§2)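 In the same human islet incubations, SST-14 and glucagon secretion were monitored alongside insulin.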

Pancreatic islet [15] = test: Induction of SST-14 secretion in human pancreatic islets in presence of glucose by ELISA; format: functional, cell-based; in short: as §2
[16] = Clearance in rat at 1 mg/kg, iv or 2 mg/kg, po; format: ADME, organism-based; conditions: in vivo
In short: (§3)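 Rat pharmacokinetics after separate intravenous (1 mg/kg) and oral (2 mg/kg) dosing. Clearance is reported in mL/kg/min and half-life in hours. Oral bioavailability is given as F (%).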

Pancreatic islet [17] = test: Induction of glucose-dependent insulin secretion in human pancreatic islets at 0.5 and 5 uM preincubated for 30 mins with glucose followed by compound addition measured after 60 mins by ELISA
[18] = Oral bioavailability in dog at 1 mg/kg; format: ADME, organism-based, Canis lupus familiaris; conditions: in vivo
[19] = Oral bioavailability in rat at 2 mg/kg; format: ADME, organism-based; conditions: in vivo; in short: as §3
[20] = Fraction unbound in rhesus monkey plasma at 0.1 uM using [3H]-labeled compound; format: ADME, cell-free, Macaca mulatta
[21] = molecular target: Somatostatin receptor type 2 (Homo sapiens, UniProt P30874); test: Antagonist activity at human SSTR2 expressed in CHO-K1 cell membranes; format: functional, cell-based
In short: (§4)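 Counter-screen by filtration membrane binding: competitive displacement of radiolabeled SST-28 from cell membranes expressing human SSTR1, SSTR2, SSTR3 or SSTR4. The IC50 is the mean of at least duplicate experiments within a maximal threefold range.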

[22] = Unbound plasma concentration in C57BL/6N mouse plasma at 0.03 mg/kg, po measured at 3 hrs; format: ADME, organism-based; conditions: in vivo
Mus musculus [23] = test: Antidiabetic activity in HFD fed C57BL/6N mouse assessed as decrease in blood glucose AUC at 0.3 mg/kg administered as single oral dose pretreated for 60 mins followed by glucose challenge measured after 120 mins by OGTT; format: functional; design: scale not given: the % may be the effect or the level left; in short: as §1
Mus musculus [24] = test: Antidiabetic activity in HFD fed C57BL/6N mouse assessed as decrease in blood glucose AUC at 0.03 mg/kg administered as single oral dose pretreated for 60 mins followed by glucose challenge measured after 120 mins by OGTT; format: functional; design: scale not given: the % may be the effect or the level left; in short: as §1
[25] = molecular target: Somatostatin receptor type 4 (Homo sapiens, UniProt P31391); test: Antagonist activity at human SSTR4 expressed in CHO-K1 cell membranes; format: functional, cell-based; in short: as §4
Mus musculus [26] = test: Antidiabetic activity in HFD fed C57BL/6N mouse assessed as decrease in blood glucose AUC administered as single oral dose pretreated for 60 mins followed by glucose challenge measured after 120 mins by OGTT; conditions: read-out: MED
Mus musculus [27] = test: Antidiabetic activity in HFD fed SSTR5 knock-out C57BL/6N mouse assessed as decrease in blood glucose AUC at 0.03 to 3 mg/kg administered as single oral dose pretreated for 60 mins followed by glucose challenge measured after 120 mins by OGTT; format: functional, organism-based

Chain of Cytochrome P450 2C9 (P11712 whole entry): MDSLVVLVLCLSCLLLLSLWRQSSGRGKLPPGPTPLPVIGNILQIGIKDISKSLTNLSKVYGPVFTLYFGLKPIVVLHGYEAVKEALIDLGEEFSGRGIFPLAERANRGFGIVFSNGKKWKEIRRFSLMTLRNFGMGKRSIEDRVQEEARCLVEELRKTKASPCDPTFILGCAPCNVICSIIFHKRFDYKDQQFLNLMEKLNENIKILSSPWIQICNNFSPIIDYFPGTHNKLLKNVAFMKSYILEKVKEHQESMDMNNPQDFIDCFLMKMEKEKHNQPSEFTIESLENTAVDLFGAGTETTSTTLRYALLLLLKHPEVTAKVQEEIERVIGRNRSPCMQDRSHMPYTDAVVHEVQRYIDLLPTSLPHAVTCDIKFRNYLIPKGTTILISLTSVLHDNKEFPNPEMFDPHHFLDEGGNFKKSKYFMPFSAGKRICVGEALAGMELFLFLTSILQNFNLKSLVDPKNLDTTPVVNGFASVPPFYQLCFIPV
Chain of Cytochrome P450 2D6 (P10635 whole entry): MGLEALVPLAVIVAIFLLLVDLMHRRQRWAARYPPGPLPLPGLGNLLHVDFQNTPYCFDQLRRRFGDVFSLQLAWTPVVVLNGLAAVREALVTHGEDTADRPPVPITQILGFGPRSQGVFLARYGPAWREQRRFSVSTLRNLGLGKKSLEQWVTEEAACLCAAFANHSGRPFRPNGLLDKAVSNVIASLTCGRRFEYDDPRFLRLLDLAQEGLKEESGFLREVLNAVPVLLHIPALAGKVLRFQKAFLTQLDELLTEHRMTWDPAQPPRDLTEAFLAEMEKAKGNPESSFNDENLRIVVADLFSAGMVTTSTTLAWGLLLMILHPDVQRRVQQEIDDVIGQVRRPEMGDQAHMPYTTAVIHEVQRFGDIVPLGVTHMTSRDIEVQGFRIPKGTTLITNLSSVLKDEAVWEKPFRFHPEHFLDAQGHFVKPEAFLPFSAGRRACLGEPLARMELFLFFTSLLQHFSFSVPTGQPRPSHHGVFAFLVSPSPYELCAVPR
Chain of Somatostatin receptor type 4 (P31391 whole entry): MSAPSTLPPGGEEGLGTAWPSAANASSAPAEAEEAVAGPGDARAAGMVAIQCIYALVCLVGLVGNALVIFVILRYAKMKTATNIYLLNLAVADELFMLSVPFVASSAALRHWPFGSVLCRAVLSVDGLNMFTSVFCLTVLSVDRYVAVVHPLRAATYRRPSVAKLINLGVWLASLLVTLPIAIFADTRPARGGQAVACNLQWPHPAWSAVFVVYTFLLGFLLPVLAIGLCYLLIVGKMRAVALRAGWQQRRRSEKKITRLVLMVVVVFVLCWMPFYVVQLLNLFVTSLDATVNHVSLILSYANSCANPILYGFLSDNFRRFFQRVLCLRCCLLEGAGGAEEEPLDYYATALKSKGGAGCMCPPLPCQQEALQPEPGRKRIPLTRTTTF
Chain of Sodium channel protein type 5 subunit alpha (Q14524 whole entry): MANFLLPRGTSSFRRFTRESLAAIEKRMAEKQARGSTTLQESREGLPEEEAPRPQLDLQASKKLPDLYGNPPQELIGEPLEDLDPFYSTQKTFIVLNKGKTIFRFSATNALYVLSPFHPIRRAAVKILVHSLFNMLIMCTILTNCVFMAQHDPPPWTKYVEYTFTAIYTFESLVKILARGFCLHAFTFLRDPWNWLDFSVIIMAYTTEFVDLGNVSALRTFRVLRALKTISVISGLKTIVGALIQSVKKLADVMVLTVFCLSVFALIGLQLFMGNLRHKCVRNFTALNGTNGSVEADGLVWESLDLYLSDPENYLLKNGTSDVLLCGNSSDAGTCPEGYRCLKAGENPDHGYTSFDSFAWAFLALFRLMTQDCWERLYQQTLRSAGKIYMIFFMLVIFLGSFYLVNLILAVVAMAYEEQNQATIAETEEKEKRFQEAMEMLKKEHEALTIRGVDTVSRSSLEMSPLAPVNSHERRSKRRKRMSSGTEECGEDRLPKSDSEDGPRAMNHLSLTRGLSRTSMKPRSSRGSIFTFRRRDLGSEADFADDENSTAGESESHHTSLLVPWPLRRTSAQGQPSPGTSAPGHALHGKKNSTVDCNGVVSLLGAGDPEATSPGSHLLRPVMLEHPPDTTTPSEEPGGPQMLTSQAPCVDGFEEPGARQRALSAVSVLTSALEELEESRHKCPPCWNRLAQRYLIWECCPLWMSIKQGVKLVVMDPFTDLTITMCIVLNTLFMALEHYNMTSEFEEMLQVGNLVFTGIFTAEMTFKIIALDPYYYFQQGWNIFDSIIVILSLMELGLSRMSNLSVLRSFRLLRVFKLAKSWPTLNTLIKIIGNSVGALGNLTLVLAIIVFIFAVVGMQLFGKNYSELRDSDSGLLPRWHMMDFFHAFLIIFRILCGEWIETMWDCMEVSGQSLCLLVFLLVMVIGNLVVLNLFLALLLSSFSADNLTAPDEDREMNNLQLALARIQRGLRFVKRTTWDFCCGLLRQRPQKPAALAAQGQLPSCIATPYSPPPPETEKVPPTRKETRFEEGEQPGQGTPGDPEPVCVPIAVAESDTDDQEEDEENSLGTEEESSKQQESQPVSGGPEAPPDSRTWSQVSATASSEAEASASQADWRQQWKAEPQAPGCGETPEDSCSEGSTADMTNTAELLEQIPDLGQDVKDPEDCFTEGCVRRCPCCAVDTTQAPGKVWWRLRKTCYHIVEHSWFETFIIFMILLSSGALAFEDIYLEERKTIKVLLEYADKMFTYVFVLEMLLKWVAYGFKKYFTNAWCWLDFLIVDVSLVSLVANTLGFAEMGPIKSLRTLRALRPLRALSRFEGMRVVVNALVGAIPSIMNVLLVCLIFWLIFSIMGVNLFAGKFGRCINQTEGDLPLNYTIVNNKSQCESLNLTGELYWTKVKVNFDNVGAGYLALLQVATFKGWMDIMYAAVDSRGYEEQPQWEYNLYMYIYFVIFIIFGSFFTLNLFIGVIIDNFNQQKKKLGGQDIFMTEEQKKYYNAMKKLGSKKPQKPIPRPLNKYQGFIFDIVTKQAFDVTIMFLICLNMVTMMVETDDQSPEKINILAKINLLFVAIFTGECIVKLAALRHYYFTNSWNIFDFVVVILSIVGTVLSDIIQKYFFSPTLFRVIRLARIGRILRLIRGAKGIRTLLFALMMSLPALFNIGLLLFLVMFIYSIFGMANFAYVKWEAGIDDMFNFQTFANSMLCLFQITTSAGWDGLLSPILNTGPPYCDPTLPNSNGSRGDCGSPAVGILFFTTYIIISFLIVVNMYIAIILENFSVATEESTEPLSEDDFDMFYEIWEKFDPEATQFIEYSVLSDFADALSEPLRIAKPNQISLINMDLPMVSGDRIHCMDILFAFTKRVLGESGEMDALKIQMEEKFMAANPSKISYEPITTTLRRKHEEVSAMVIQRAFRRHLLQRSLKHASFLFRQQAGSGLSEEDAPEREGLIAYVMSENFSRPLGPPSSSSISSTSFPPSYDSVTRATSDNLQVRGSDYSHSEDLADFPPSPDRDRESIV
Chain of Somatostatin receptor type 2 (P30874 whole entry): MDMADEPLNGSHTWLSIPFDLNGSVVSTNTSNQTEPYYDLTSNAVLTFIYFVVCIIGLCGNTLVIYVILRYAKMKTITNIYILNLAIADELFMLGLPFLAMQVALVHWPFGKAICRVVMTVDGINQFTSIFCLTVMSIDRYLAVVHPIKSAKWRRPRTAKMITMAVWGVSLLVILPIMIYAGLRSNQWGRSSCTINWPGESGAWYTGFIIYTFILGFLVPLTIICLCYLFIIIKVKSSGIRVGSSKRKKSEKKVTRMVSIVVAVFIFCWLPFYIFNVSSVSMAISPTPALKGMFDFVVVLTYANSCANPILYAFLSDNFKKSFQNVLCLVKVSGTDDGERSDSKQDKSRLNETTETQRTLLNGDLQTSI
Chain of Voltage-gated inwardly rectifying potassium channel KCNH2 (Q12809 whole entry): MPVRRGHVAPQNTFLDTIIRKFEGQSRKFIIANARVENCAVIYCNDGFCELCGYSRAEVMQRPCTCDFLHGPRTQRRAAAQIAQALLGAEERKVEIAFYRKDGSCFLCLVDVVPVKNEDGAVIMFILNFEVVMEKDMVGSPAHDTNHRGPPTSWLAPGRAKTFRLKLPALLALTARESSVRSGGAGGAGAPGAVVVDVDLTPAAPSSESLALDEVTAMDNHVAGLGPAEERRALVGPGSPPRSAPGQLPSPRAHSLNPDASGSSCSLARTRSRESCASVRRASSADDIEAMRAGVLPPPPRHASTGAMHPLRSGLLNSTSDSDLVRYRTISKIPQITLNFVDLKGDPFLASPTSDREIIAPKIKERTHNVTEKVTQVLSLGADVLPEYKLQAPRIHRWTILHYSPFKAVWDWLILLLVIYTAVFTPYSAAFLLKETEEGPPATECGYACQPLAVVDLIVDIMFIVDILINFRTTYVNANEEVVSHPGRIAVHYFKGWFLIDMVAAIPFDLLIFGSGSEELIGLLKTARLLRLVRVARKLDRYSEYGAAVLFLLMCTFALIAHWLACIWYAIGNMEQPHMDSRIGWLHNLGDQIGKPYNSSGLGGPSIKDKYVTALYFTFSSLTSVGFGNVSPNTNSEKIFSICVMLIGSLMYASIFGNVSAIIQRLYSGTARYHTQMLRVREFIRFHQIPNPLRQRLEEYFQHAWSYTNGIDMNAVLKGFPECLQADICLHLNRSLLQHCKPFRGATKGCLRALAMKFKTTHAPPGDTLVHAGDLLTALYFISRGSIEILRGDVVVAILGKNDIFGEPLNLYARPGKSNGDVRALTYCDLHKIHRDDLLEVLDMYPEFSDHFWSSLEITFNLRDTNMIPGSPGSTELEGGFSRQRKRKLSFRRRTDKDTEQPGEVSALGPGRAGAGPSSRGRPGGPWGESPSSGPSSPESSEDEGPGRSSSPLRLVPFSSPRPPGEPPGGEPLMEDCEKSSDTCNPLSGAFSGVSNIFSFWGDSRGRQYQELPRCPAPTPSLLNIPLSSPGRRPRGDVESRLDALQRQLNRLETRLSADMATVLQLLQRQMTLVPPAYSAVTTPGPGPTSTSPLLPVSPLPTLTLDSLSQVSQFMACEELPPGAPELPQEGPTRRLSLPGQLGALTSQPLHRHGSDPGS

For CCOc1cc(CN2CCC3(CC2)CC(=O)N(c2ccc(C(=O)O)cc2)C3)cc(OCC)c1-c1ccc(F)cc1.O=C(O)C(F)(F)F, the IC50 (Cytochrome P450 2D6) was greater than 50 µM, the solubility [1] was 5300 µg/mL and the bioavailability [2] was 40%. It also gave an IC50 [3] greater than 15 µM, an IC50 (Cytochrome P450 2C9) greater than 50 µM and a concentration at 3 h [4] of 34 nM. For the same compound, the IC50 [5] was 45 µM, the Vd [6] was 2.38 L/kg and the Activity (Mus musculus [7]) was 84 - 94%. For the same compound, the Activity (Mus musculus [8]) was “Active”, the Vd [9] was 1.39 L/kg and the clearance [10] was 2.2 mL/min/kg. It also gave a Vd [11] of 2.82 L/kg, an Activity (Mus musculus [12]) of 74% and an Activity (Mus musculus [13]) of 58%. The Activity (Pancreatic islet [14]) was “inactive”, the Activity (Pancreatic islet [15]) was “inactive” and the clearance [16] was 15.2 mL/min/kg. For the same compound, the Activity (Pancreatic islet [17]) was “Active”, the bioavailability [18] was 72% and the bioavailability [19] was 41%. For the same compound, the Fu [20] was 5.4%, the IC50 [21] was greater than 10 µM and the “Cp(f)” value [22] was 0.2 nM. It also gave an Activity (Mus musculus [23]) of 59%, an Activity (Mus musculus [24]) of 23% and an IC50 [25] greater than 10 µM. The minimal effective dose (Mus musculus [26]) was 0.1 mg/kg and the Activity (Mus musculus [27]) was “inactive”.
